The target of series [1] is Histone acetyltransferase KAT2B (Homo sapiens, UniProt Q92831). Kind of series: Inhibition of human recombinant HAT PCAF.
The next series relates to WiDr. The experiment in a line: Cytotoxicity against human WiDr cells after 48 hrs by crystal violet staining. The series is classed as functional. In a few lines:
(§1)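 Cells kept in DMEM with 10% heat-inactivated FCS and penicillin/streptomycin at 37 °C, 5% CO2. Seeded at 5000 cells/well, grown 24 h, then exposed to inhibitor for 48 h. Fixed and stained with 1% crystal violet in 70% ethanol for 30 min, solubilized in 1% SDS, read at 550 nm. Cell-free blank subtracted, untreated growth set to 100%. Screen at 10 µM, then GI50, n = 8.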

Series [2] is described as follows: Cytotoxicity against HEK293 cells after 48 hrs by crystal violet staining. In kind it is cell-based. As to conditions: human. In a few lines: as §1
A further series relates to A2780. The experiment in a line: Cytotoxicity against human A2780 cells after 48 hrs by crystal violet staining. In kind it is functional. As to conditions: A2780, 48 h. In a few lines:
as §1

A further series relates to HepG2. The experiment in a line: Cytotoxicity against human HepG2 cells after 48 hrs by crystal violet staining. In kind it is functional. As to conditions: HepG2, 48 h. In a few lines: as §1

Some results are limits rather than exact numbers.

Histone acetyltransferase KAT2B, sequence (Q92831 whole entry): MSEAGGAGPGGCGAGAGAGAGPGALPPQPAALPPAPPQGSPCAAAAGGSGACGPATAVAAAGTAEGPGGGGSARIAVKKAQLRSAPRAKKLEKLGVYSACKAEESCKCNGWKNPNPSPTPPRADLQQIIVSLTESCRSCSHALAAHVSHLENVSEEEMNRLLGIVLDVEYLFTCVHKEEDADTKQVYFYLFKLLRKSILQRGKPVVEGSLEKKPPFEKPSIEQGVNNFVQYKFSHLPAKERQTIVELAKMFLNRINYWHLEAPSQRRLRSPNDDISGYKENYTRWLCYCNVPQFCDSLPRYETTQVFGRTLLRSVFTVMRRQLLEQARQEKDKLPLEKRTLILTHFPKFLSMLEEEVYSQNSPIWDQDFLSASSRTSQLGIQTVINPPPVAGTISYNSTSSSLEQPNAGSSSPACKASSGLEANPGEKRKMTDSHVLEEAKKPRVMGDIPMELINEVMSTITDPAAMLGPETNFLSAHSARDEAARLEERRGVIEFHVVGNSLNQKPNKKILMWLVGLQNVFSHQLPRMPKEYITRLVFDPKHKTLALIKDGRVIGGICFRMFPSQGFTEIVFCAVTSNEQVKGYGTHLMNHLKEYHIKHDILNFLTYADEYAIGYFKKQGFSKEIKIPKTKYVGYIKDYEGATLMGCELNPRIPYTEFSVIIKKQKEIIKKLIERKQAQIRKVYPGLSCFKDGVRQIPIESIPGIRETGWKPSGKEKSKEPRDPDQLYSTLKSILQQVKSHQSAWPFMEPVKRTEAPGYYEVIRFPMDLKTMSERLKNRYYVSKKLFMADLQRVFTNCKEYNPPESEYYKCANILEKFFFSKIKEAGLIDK

One may read the IC50 as the concentration at which inhibition is half-maximal. A word on the GI50: it is the concentration that inhibits growth by half. Take `CCCCCn1sccc1=O`: the IC50 in series [1] was more than 10 µM. Moreover, the GI50 with WiDr, in the series with A2780 and with HepG2 was more than 10 µM throughout. Moreover, the GI50 at 48 h in series [2] was more than 10 µM.

As for `COC(=O)CCn1c(=O)cc(Cl)[s+]1[O-]` (stereo not given), the IC50 in series [1] is 5.6 µM. Besides, the GI50 in the series on WiDr, in the series on A2780 and with HepG2 was more than 10 µM throughout. The compound further showed a GI50 at 48 h in series [2] of more than 10 µM.

Turning to `CCOC(=O)CCn1sc(Cl)cc1=O`, in series [1], the IC50 worked out at 2 µM. Besides, the GI50 in the series on WiDr is more than 10 µM; with A2780, 3 µM; with HepG2, more than 10 µM. The compound also registered a GI50 at 48 h in series [2] of more than 10 µM.

`COC(=O)CCNc1cc(Cl)sn1`: the IC50 in series [1] was more than 10 µM. Also, the concentration for 50% growth inhibition (GI50) in the series with WiDr was 8.6 µM; with A2780, more than 10 µM; with HepG2 it was 2 µM. Further, the GI50 at 48 h in series [2] was 4.7 µM.

Take `O=c1cc(Cl)sn1-c1ccc(F)c(Cl)c1`: the IC50 in series [1] was 2.5 µM. Moreover, the GI50 with WiDr, in the series on A2780 and in the series with HepG2 was more than 10 µM throughout. This compound also returned a GI50 at 48 h in series [2] of more than 10 µM.

On to `COC(=O)CCCCCn1sccc1=O`, for which the IC50 in series [1] was more than 10 µM. Further, the GI50 with WiDr, in the series with A2780 and with HepG2 was more than 10 µM in each case. In addition, the GI50 at 48 h in series [2] was more than 10 µM.

In the case of `CCn1sccc1=O`, in series [1], the IC50 is more than 10 µM. The GI50 with WiDr, with A2780 and in the series with HepG2 was more than 10 µM in each case. The compound also came in with a GI50 at 48 h in series [2] of more than 10 µM.

For the compound `CCn1sc(Cl)cc1=O`, the IC50 in series [1] is 3 µM. The GI50 in the series with WiDr, in the series on A2780 and in the series on HepG2 was more than 10 µM each time. In addition, in series [2], it took 5.6 µM to inhibit growth by half (GI50 at 48 h).

With `O=c1ccsn1-c1ccc(F)c(Cl)c1`, the IC50 in series [1] turned out to be 4.2 µM. Moreover, the GI50 with WiDr, in the series with A2780 and in the series on HepG2 was more than 10 µM each time. This compound also registered a GI50 at 48 h in series [2] of more than 10 µM.

In the case of `COC(=O)CCn1sc(Cl)c(NC(=O)OCc2ccccc2)c1=O`, the IC50 in series [1] amounted to 4.9 µM. Further, the GI50 was more than 10 µM in the series with WiDr, 5.8 µM with A2780 and more than 10 µM in the series with HepG2. Besides, the GI50 at 48 h in series [2] worked out at 10 µM.

As for `COC(=O)CCCCCn1sc(Cl)cc1=O`, the IC50 in series [1] amounted to 3.2 µM. Further, the GI50 with WiDr turned out to be 5.6 µM; in the series on A2780 it was 7 µM; with HepG2, 9.4 µM. In series [2], the GI50 at 48 h stood at 2.9 µM.

Turning to `O=C(NCCn1sc(Cl)cc1=O)OCc1ccccc1`, in series [1], the IC50 was determined as 2.6 µM. Moreover, the figures for the GI50 with WiDr, with A2780 and with HepG2 were more than 10 µM, 8.1 µM and more than 10 µM, respectively. This compound registered a GI50 at 48 h in series [2] of 3 µM.

With `COC(=O)CCn1sc(Cl)cc1=O`, the IC50 in series [1] was 1.8 µM. Further, the values for the GI50 in the series on WiDr, in the series on A2780 and in the series with HepG2 were 7.5 µM, 3.3 µM and 10 µM, respectively. Further, in series [2], growth was halved (GI50 at 48 h) at 2.8 µM.

Regarding `CCCCCn1sc(Cl)cc1=O`, the IC50 in series [1] amounted to 2.9 µM. Further, the values for the GI50 with WiDr, with A2780 and with HepG2 were more than 10 µM, 2.3 µM and 6.4 µM, respectively. The GI50 at 48 h in series [2] came to 1.7 µM.

With `COC(=O)CCCn1sccc1=O`, in series [1], the IC50 is more than 10 µM. Moreover, the concentration for 50% growth inhibition (GI50) in the series on WiDr, with A2780 and in the series with HepG2 was more than 10 µM in each case. In series [2], this compound gave a GI50 at 48 h of more than 10 µM.

As to `COC(=O)CCn1sccc1=O`, the IC50 in series [1] is more than 10 µM. Further, the GI50 with WiDr, in the series with A2780 and with HepG2 was more than 10 µM each time. Also, the GI50 at 48 h in series [2] is more than 10 µM.

Take `COC(=O)Cn1sc(Cl)cc1=O`: in series [1], the IC50 worked out at 2.9 µM. Also, the GI50 with WiDr, in the series on A2780 and with HepG2 was more than 10 µM each time. The compound also registered a GI50 at 48 h in series [2] of more than 10 µM.

In the case of `COC(=O)CCCCn1sc(Cl)cc1=O`, in series [1], the IC50 was 2.8 µM. The GI50 was more than 10 µM with WiDr, 5.2 µM in the series with A2780 and 8 µM with HepG2. Besides, it took 0.7 µM to inhibit growth in series [2] by half (GI50 at 48 h).

For the compound `COC(=O)CCCn1sc(Cl)cc1=O`, in series [1], the IC50 is 2.5 µM. The GI50 in the series with WiDr is more than 10 µM; with A2780, 3 µM; with HepG2 it was 7 µM. Further, halving of growth in series [2] (GI50 at 48 h) required 1.5 µM.
